# Published values collected from several papers.
# Each line is one published result; the experiments were not run side by side.
SMILES,test,system,setting,solubility
CC(=O)N[C@@H](CC(N)=O)C(=O)N[C@@H](CC(N)=O)C(=O)N[C@@H](CC(C)C)C(=O)N[C@H]1CSSC[C@@H](C(=O)N[C@H](C(N)=O)[C@@H](C)O)NC(=O)[C@H](CCCNC(=N)N)NC(=O)[C@H](Cc2c[nH]cn2)NC(=O)[C@H](C)NC(=O)CNC(=O)[C@H](Cc2c[nH]c3ccccc23)NC(=O)[C@H](CC(=O)O)NC(=O)[C@H](CCC(N)=O)NC(=O)[C@H](Cc2c[nH]c3ccccc23)NC(=O)[C@H](C(C)C)NC1=O,,PBS,pH 7.4,3920 µg/mL
Cc1c(F)cccc1Nc1nc(NCc2ccccc2)c2ccccc2n1,,aqueous buffer,pH 7.4,< 0.01 µg/mL
CCOC(=O)C1=C(C)NC(C)=C(C(=O)OC)C1c1cccc(Cl)c1Cl (centres unmarked),,FaSSIF,"24 h, pH 7.4, 37 °C",40 µg/mL
Brc1ccccc1CNc1nc(NCc2ccccc2)c2ccccc2n1,,aqueous buffer,pH 7.4,0.14 µg/mL
COc1cc(OC)cc(N(CCNC(C)C)c2ccc3ncc(-c4cnn(C)c4)nc3c2)c1,,aqueous buffer,pH 9.61,1 µg/mL
CCOc1ccc2cc(-c3nn(CC(C)(C)CO)c(N)c3C(N)=O)ccc2n1,,PBS,"pH 6.5, 25 °C",> 100 µM
CC[C@H](C)[C@H](NC(=O)[C@H](Cc1ccccc1)NC(=O)[C@H](Cc1ccc(O)cc1)NC(=O)[C@@H]1CCCN1C(=O)[C@@H](N)Cc1ccc(O)cc1)C(=O)N1CCC[C@H]1C(=O)N[C@H](CCCCN)C(=O)NCC(=O)N[C@H](CCCCN)C(=O)NCC(=O)N[C@@H](CCC(=O)O)C(=O)N[C@H](C(=O)N[C@@H](CC(N)=O)C(=O)N[C@@H](CC(C)C)[C@@H](O)CC(=O)N[C@H](C(=O)N[C@@H](C)C(=O)N[C@@H](CCC(=O)O)C(=O)N1CCC[C@@H]1C(=O)N[C@@H](CCCCNC(=O)CCC(=O)O[C@H]1CC[C@@]2(C)C(=CC[C@H]3[C@@H]4CC[C@H]([C@H](C)CCCC(C)C)[C@@]4(C)CC[C@@H]32)C1)C(N)=O)C(C)C)C(C)C,,aqueous buffer,pH 6.5,> 718 µg/mL
CS(=O)(=O)N1CCN(Cc2cc3nc(-c4cccc5[nH]ncc45)nc(N4CCOCC4)c3s2)CC1,,FeSSIF,,6 µg/mL
COC(=O)Nc1nc2cc(C(=O)c3ccc(F)cc3)ccc2[nH]1,,water,24 h,< 1 µg/mL
O=C(Nc1ccc(S(=O)(=O)N2CCC(Cl)CC2)cc1)c1ccc([N+](=O)[O-])o1,,aqueous buffer,pH 5,3.8 µg/mL
COc1ccc(C2CC(=O)c3c(O)cc(O)cc3O2)cc1O (centres unmarked),shake flask,water,"24 h, 25 °C",15.7 µg/mL
OCc1n(Cc2ccc3ccccc3c2)cc[n+]1Cc1ccc2ccccc2c1.[Br-],,water,,< 500 µg/mL
COC(=O)[C@H]1[C@H]2C[C@@H]3c4[nH]c5cc(OC)ccc5c4CCN3C[C@H]2C[C@@H](OC(=O)c2cc(OC)c(OC)c(OC)c2)[C@@H]1OC,shake flask,PBS,"24 h, pH 6.5, 25 °C",< 5 µM
CCc1nc2ccc(Cl)cn2c1C(=O)NCc1ccc(N2CCC(c3ccc(OC(F)(F)F)cc3)CC2)cc1,,PBS,,61 µM
COCCc1nc2nc(C)cc(Nc3ccc(C(F)(F)F)cc3)n2n1,nephelometry,aqueous buffer,pH 6.5,71 to 140 µM
N=C(N)N1CC=C(c2coc(C(=O)Nc3ccc(C4=CCN(C(=N)N)CC4)c(F)c3)c2)CC1,shake flask,aqueous buffer,pH 7.4,58 µg/mL
COc1cccc2c(NCc3ccccc3)nc(NCc3ccccc3)nc12,,aqueous buffer,pH 5,3.2 µg/mL
CCCCCCCCN1CCCC1=O,,PBS,"48 h, pH 7.4, 25 °C",4800 µM
CCn1c(-c2nc3cc(C(=O)N4CCC[C@@H](N)C4)cc(OC)c3n2C)cc2cccnc21,,aqueous buffer,,396 µM
Cc1cccc(C(=O)Nc2cccc(NC(=O)c3ccccc3)c2)c1,,aqueous buffer,,< 0.03 µM
COc1cccc(OC)c1-c1nc(C(=O)N[C@@H](CC(C)C)C(=O)O)cn1-c1ccnc2cc(Cl)ccc12,,aqueous buffer,pH 6.2,> 52 µg/mL
O=C(Nc1cc(F)c(F)c(F)c1)c1ccc(F)c(S(=O)(=O)NCc2cccc(B(O)O)c2)c1,,aqueous buffer,pH 7,329 µg/mL
CCCOc1ccc2cc(-c3nn(C(C)(C)C)c(N)c3C(N)=O)cnc2c1,,PBS,"pH 6.5, 25 °C",12.7 µM
COCCc1nc2nc(C)cc(Nc3ccc(S(F)(F)(F)(F)F)cc3)n2n1,nephelometry,aqueous buffer,pH 6.5,31 to 62 µM
O=C(NCCN1CCCC1)c1cc(-c2ccc(CN3CCOCC3)cc2)nc2ccc(F)cc12,,aqueous buffer,pH 7.4,2800 µM
Clc1cccc(Nc2nc(NCc3cccc(Br)c3)c3ccccc3n2)c1,,aqueous buffer,pH 5,0.1 µg/mL
COc1cccc(OC)c1-c1cc(C(=O)N[C@@H](CC(C)C)C(=O)O)nn1-c1ccnc2cc(Cl)ccc12,,aqueous buffer,pH 6.2,> 155 µg/mL
CCC(C)n1ncn(-c2ccc(N3CCN(c4ccc(OCC5COC(Cn6cncn6)(c6ccc(Cl)cc6Cl)O5)cc4)CC3)cc2)c1=O (centres unmarked),,aqueous buffer,pH 6,2.5 µg/mL
COc1cccc2c(NCc3ccccc3)nc(-n3c(=O)oc4ccccc43)nc12,,aqueous buffer,pH 7.4,< 0.01 µg/mL
CCn1cc(CNC(=O)C2=C(C)NC(Nc3nc4ccc(F)c(N)c4o3)=NC2c2ccc(C)cc2Cl)cn1 (centres unmarked),,aqueous buffer,"6 h, pH 7.4",< 1 µg/mL
O=C(O)c1ccccc1O,,PBS,pH 7.4,7700 µg/mL
CC(C)CC(=O)N1CCC[C@H](COc2cccc3c2C(N)=NS(=O)(=O)[N-]3)C1.[Na+],,water,,235000 µM
Fc1ccc(-c2nc3c(C4CCNCC4)nccc3[nH]2)cc1F,shake flask,aqueous buffer,pH 6.5,> 200 µM
CC(C)(C)n1nc(-c2cnc3cc(OC4CCC4)ccc3c2)c(C(N)=O)c1N,,PBS,"pH 6.5, 25 °C",3.7 µM
O=C(c1ccccn1)N(Cc1cccs1)C1(C(=O)NC2CCCCC2)CCCCC1,,aqueous buffer,pH 6.2,6.6 µg/mL
Cl.c1ccc(Cn2c(N3CCNCC3)nc3cc(-c4ccccc4)ccc32)cc1,shake flask,aqueous buffer,"20 h, pH 6.5, 25 °C",25 µM
CCCn1nc(C(=O)N2CCCCC2)c2c1CCC(N(C)Cc1ccc(F)cc1)C2 (centres unmarked),,PBS,"16 h, pH 7.4",2420 µM
CCOc1ccc2cc(-c3nn(C4CCCCCC4)c(N)c3C(N)=O)cnc2c1,,PBS,"pH 6.5, 25 °C",8.5 µM
CCCCOC(=O)c1ccc(O)cc1,,PBS,pH 7.4,310 µg/mL
Cc1ccc(S(=O)(=O)NCc2ccc(C(=O)NCCN(Cc3ccccc3)C(C)C)cc2)cc1,,aqueous buffer,pH 6.2,0.12 µg/mL
CS(=O)(=O)c1ccc2c(c1)nc(C1CCNCC1)n2Cc1ccccc1.Cl,shake flask,aqueous buffer,"20 h, pH 6.5, 25 °C",200 µM
CN1CCN(CC2CCN(c3nccc4[nH]c(-c5cccc(OC(F)(F)F)c5)nc34)CC2)CC1,shake flask,aqueous buffer,pH 6.5,> 200 µM
Cc1ccc(F)cc1Nc1nc(NCc2ccccc2)c2ccccc2n1,,aqueous buffer,pH 6.2,0.07 µg/mL
Clc1ccc2c(c1)nc(NCCN1CCOCC1)n2Cc1ccccc1,shake flask,aqueous buffer,"20 h, pH 6.5, 25 °C",53 µM
CCCN(C)Cc1cc(-c2[nH]c3cccc(F)c3c(=O)c2C)ccc1Cc1ccc(OC(F)(F)F)cc1,,PBS,pH 7.4,< 0.2 µM
[Cl-].c1ccc2nc(Cn3c[n+](Cc4ccc5ccccc5n4)c4ccccc43)ccc2c1,,water,,> 500 µg/mL
O=C(/C=C/c1ccc(CN(CCO)CCc2c[nH]c3ccccc23)cc1)NO,,simulated gastric fluid,"48 h, pH 2, 25 °C, acidic",4100 µg/mL
NC(=O)c1ccc(N(Cc2ccc(C3CCCCC3)cn2)C(=O)[C@H]2CCN2S(=O)(=O)c2c(F)c(F)c(F)c(F)c2F)cc1O,,simulated intestinal fluid,,117 µg/mL
CSc1nc2nc(C)cc(Nc3ccc(S(F)(F)(F)(F)F)cc3)n2n1,nephelometry,aqueous buffer,pH 6.5,7.8 to 15 µM
Cc1cc(F)cc(Nc2nc(NCc3ccccc3)c3ccccc3n2)c1,,aqueous buffer,pH 5,0.05 µg/mL
CCC(F)(F)c1nc2nc(C)cc(Nc3ccc(S(F)(F)(F)(F)F)cc3)n2n1,nephelometry,aqueous buffer,pH 6.5,15 to 30 µM
COc1ccc(Nc2nc(NCc3ccccc3)c3ccccc3n2)cc1F,,aqueous buffer,pH 7.4,0.08 µg/mL
Cc1cc(Nc2ccc(S(F)(F)(F)(F)F)cc2)n2nc(C(F)(F)F)nc2n1,nephelometry,aqueous buffer,pH 6.5,30 to 60 µM
Cl.Clc1ccc2c(nc(N3CCNCC3)n2Cc2ccccc2)c1-c1ccccc1,shake flask,aqueous buffer,"20 h, pH 6.5, 25 °C",195 µM
NC1CCN(c2nccc3[nH]c(-c4cccc(OC(F)(F)F)c4)nc23)CC1,shake flask,aqueous buffer,pH 6.5,> 200 µM
CCc1ccccc1-n1nc(C)c(C(=O)Nc2ccc3ccccc3n2)c1C,HPLC,PBS,"6 h, pH 7.4",5.9 µg/mL
